Measured values gathered from unrelated publications.
Compare with care: the assays were run in different laboratories.
Target: Glycogen synthase kinase-3 alpha (GSK3A, Homo sapiens, UniProt P49840)

Cn1cncc1[C@@](O)(COc1ccc(C#N)cc1-c1ccc(OC(F)(F)F)cc1)c1ccc(C#N)cc1
remaining binding (cell-free assay, competition with immobilised ligand; 1 µM): 100%

Cc1nn(C)cc1-c1nc2c(N3CCN(Cc4ccc(Cl)cc4)CC3)c(Cl)cnc2[nH]1
remaining binding (binding, competition with immobilised ligand; 1 µM): 100%

C#Cc1n[nH]c2c(-c3cn([C@@H](C)c4ccccc4)c(=O)[nH]c3=O)cc(F)cc12
inhibition (enzyme activity, inhibitor; 0.1 µM): -1.9%

Nc1ncc(-c2nc(N3CCOCC3)nc(N3CCOCC3)n2)c(C(F)F)n1
remaining binding (binding, competition with immobilised ligand; 10 µM): 91%

C#Cc1n[nH]c2c(-c3cn([C@@H](C)c4ccccn4)c(=O)[nH]c3=O)cc(F)cc12
inhibition (enzyme activity, inhibitor; 0.1 µM): -0.2%

Cn1cc(-c2cccc(N3CCc4c(sc5c4CC(C)(C)C5)C3=O)c2CO)cc(Nc2ccncn2)c1=O
inhibition (enzyme activity, inhibitor; 1 µM): 4%

COc1ncccc1-c1cnn2ccc(N3CCN(C(=O)OC(C)C)CC3)nc12
remaining binding (binding, competition with immobilised ligand; 1 µM): 100%

Cn1cc(-c2cc(F)cc(N3CCn4c(cc5c4CCCC5)C3=O)c2CO)cc(Nc2ccc(N3CCN(C4COC4)CC3)cn2)c1=O
inhibition (enzyme activity, inhibitor; 0.1 µM): 19%

O=c1[nH]c2ccccc2n1C1CCN(Cc2ccc(-c3[nH]c4cc5ncnc5cc4nc3-c3ccccc3)cc2)CC1
remaining signal (cell-free assay; 0.5 µM): 100%
